Read-outs that look alike come from different tables or passages of the source.
Legend:
[1] = reported; cited from earlier work
[2] = Stability of the analytes in human plasma at QC levels; assay type: in vitro ADME; conditions: for Short-term Dev. (%) / Short-term MCM ± SD: 6 h, r.t.; for Short-term Dev. (%) / Short-term MCM ± SD / Long-term Dev. (%) / Long-term MCM ± SD / Freeze–thaw Dev. (%) / Freeze–thaw MCM ± SD: human plasma; for Short-term Dev. (%) / Short-term MCM ± SD / Long-term Dev. (%) / Long-term MCM ± SD / The autosampler Dev. (24h, %) / The autosampler MCM ± SD (24h) / The autosampler Dev. (48h, %) / The autosampler MCM ± SD (48h) / Freeze–thaw Dev. (%) / Freeze–thaw MCM ± SD: n = 5; for Long-term Dev. (%) / Long-term MCM ± SD: 40 days; for Long-term Dev. (%) / Long-term MCM ± SD / Freeze–thaw Dev. (%) / Freeze–thaw MCM ± SD: −40 °C; for The autosampler Dev. (24h, %) / The autosampler MCM ± SD (24h) / The autosampler Dev. (48h, %) / The autosampler MCM ± SD (48h): autosampler r.t.; for Freeze–thaw Dev. (%) / Freeze–thaw MCM ± SD: four cycles
Procedure, shortened: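 QC plasma made by spiking working solution into drug-free human plasma (1:9); the phosphate ester is pre-stabilised with 2M sodium cacodylate and 50% KF. Freeze-thaw: frozen at −40 °C for 24 h, thawed at 25 °C. Short-term: 6 h at room temperature. Long-term: −40 °C for 40 days. Quantified by UPLC-MS/MS against 1/x-weighted analyte/IS peak-area-ratio calibration curves.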

[3] = assay type: in vivo, human (Chinese male healthy subjects); conditions: mean ± SD, n = 23

Short-term Dev. (%) ([2]; high QC)	Short-term MCM ± SD ([2]; high QC)	Long-term Dev. (%) ([2]; high QC)	Long-term MCM ± SD ([2]; high QC)	The autosampler Dev. (24h, %) ([2]; high QC)	The autosampler MCM ± SD (24h) ([2]; high QC)	The autosampler Dev. (48h, %) ([2]; high QC)	The autosampler MCM ± SD (48h) ([2]; high QC)	Freeze–thaw Dev. (%) ([2]; high QC)	Freeze–thaw MCM ± SD ([2]; high QC)	Short-term Dev. (%) ([2]; low QC)	Short-term MCM ± SD ([2]; low QC)	Long-term Dev. (%) ([2]; low QC)	Long-term MCM ± SD ([2]; low QC)	The autosampler Dev. (24h, %) ([2]; low QC)	The autosampler MCM ± SD (24h) ([2]; low QC)	The autosampler Dev. (48h, %) ([2]; low QC)	The autosampler MCM ± SD (48h) ([2]; low QC)	Freeze–thaw Dev. (%) ([2]; low QC)	Freeze–thaw MCM ± SD ([2]; low QC)	SMILES	other results
−0.51%	44.42 ± 0.893 × 10^−9 mol·dm^−3	4.01%	46.43 ± 1.399 × 10^−9 mol·dm^−3	−6.84%	41.59 ± 1.016 × 10^−9 mol·dm^−3	−2.95%	43.33 ± 1.131 × 10^−9 mol·dm^−3	0.68%	44.94 ± 1.177 × 10^−9 mol·dm^−3	4.0%	0.258 ± 0.048 × 10^−9 mol·dm^−3	−3.2%	0.240 ± 0.012 × 10^−9 mol·dm^−3	−11.2%	0.220 ± 0.016 × 10^−9 mol·dm^−3	−10.4%	0.222 ± 0.020 × 10^−9 mol·dm^−3	11.2%	0.276 ± 0.042 × 10^−9 mol·dm^−3	CCC(=O)OCC(=O)[C@@]1(OC(=O)CC)[C@@H](C)C[C@H]2[C@@H]3CCC4=CC(=O)C=C[C@]4(C)[C@@]3(F)[C@@H](O)C[C@@]21C [BDP, betamethasone dipropionate]	elimination half-life time [1]: 25.8 min; Short-term Dev. (%) ([2]; middle QC): 2.04%; Short-term MCM ± SD ([2]; middle QC): 4.746 ± 0.155 × 10^−9 mol·dm^−3; Long-term Dev. (%) ([2]; middle QC): 1.80%; Long-term MCM ± SD ([2]; middle QC): 4.734 ± 0.141 × 10^−9 mol·dm^−3; The autosampler Dev. (24h, %) ([2]; middle QC): −7.45%; The autosampler MCM ± SD (24h) ([2]; middle QC): 4.304 ± 0.123 × 10^−9 mol·dm^−3; The autosampler Dev. (48h, %) ([2]; middle QC): −5.68%; The autosampler MCM ± SD (48h) ([2]; middle QC): 4.387 ± 0.103 × 10^−9 mol·dm^−3; Freeze–thaw Dev. (%) ([2]; middle QC): 3.45%; Freeze–thaw MCM ± SD ([2]; middle QC): 4.811 ± 0.135 × 10^−9 mol·dm^−3
8.02%	64.74 ± 5.074 × 10^−9 mol·dm^−3	−12.3%	52.55 ± 2.816 × 10^−9 mol·dm^−3	−10.82%	53.47 ± 2.906 × 10^−9 mol·dm^−3	6.68%	63.95 ± 3.102 × 10^−9 mol·dm^−3	5.54%	63.29 ± 2.673 × 10^−9 mol·dm^−3	9.63%	0.610 ± 0.048 × 10^−9 mol·dm^−3	7.34%	0.597 ± 0.064 × 10^−9 mol·dm^−3	5.04%	0.584 ± 0.056 × 10^−9 mol·dm^−3	2.29%	0.569 ± 0.087 × 10^−9 mol·dm^−3	3.67%	0.577 ± 0.038 × 10^−9 mol·dm^−3	C[C@H]1C[C@H]2[C@@H]3CCC4=CC(=O)C=C[C@]4(C)[C@@]3(F)[C@@H](O)C[C@]2(C)[C@@]1(O)C(=O)CO [BOH, betamethasone]	AUC0–∞ ([3]; Reference formulation): 915.3 ± 206.5 × 10^−9 mol·dm^−3·h^−1; AUC0–∞ ([3]; Test formulation): 856.6 ± 269.4 × 10^−9 mol·dm^−3·h^−1; AUC0–t ([3]; Test formulation, t = 4 h (BDP), 120 h (BOH), 360 h (B17P)): 820.2 ± 249.4 × 10^−9 mol·dm^−3·h^−1; Short-term Dev. (%) ([2]; middle QC): 8.82%; Short-term MCM ± SD ([2]; middle QC): 10.87 ± 0.633 × 10^−9 mol·dm^−3; Long-term Dev. (%) ([2]; middle QC): 5.78%; Long-term MCM ± SD ([2]; middle QC): 10.57 ± 0.577 × 10^−9 mol·dm^−3; The autosampler MCM ± SD (24h) ([2]; middle QC): 10.20 ± 0.505 × 10^−9 mol·dm^−3; The autosampler Dev. (48h, %) ([2]; middle QC): 3.89%; The autosampler MCM ± SD (48h) ([2]; middle QC): 10.38 ± 0.513 × 10^−9 mol·dm^−3; Freeze–thaw Dev. (%) ([2]; middle QC): 4.88%; Freeze–thaw MCM ± SD ([2]; middle QC): 10.48 ± 0.645 × 10^−9 mol·dm^−3

SMILES	Short-term Dev. (%) ([2]; high QC)	Short-term MCM ± SD ([2]; high QC)	Long-term Dev. (%) ([2]; high QC)	Long-term MCM ± SD ([2]; high QC)	The autosampler Dev. (24h, %) ([2]; high QC)	The autosampler MCM ± SD (24h) ([2]; high QC)	The autosampler Dev. (48h, %) ([2]; high QC)	The autosampler MCM ± SD (48h) ([2]; high QC)	Freeze–thaw Dev. (%) ([2]; high QC)	Freeze–thaw MCM ± SD ([2]; high QC)	Short-term Dev. (%) ([2]; low QC)	Short-term MCM ± SD ([2]; low QC)	Long-term Dev. (%) ([2]; low QC)	Long-term MCM ± SD ([2]; low QC)	The autosampler Dev. (24h, %) ([2]; low QC)	The autosampler MCM ± SD (24h) ([2]; low QC)	The autosampler Dev. (48h, %) ([2]; low QC)	The autosampler MCM ± SD (48h) ([2]; low QC)	Freeze–thaw Dev. (%) ([2]; low QC)	Freeze–thaw MCM ± SD ([2]; low QC)	other results
C[C@H]1C[C@H]2[C@@H]3CCC4=CC(=O)C=C[C@]4(C)[C@@]3(F)[C@@H](O)C[C@]2(C)[C@@]1(O)C(=O)COP(=O)([O-])[O-].[Na+].[Na+] [BSP, betamethasone sodium phosphate]	−3.78%	310.9 ± 14.43 × 10^−9 mol·dm^−3	−1.02%	320.0 ± 10.35 × 10^−9 mol·dm^−3	−2.94%	313.6 ± 35.39 × 10^−9 mol·dm^−3	11.19%	359.2 ± 22.46 × 10^−9 mol·dm^−3	−2.50%	315.1 ± 4.665 × 10^−9 mol·dm^−3	−1.19%	4.988 ± 0.250 × 10^−9 mol·dm^−3	−1.07%	4.994 ± 0.560 × 10^−9 mol·dm^−3	4.03%	5.252 ± 0.696 × 10^−9 mol·dm^−3	10.63%	5.585 ± 0.616 × 10^−9 mol·dm^−3	−2.84%	4.905 ± 0.357 × 10^−9 mol·dm^−3	Short-term Dev. (%) ([2]; middle QC): −2.55%; Short-term MCM ± SD ([2]; middle QC): 39.36 ± 5.767 × 10^−9 mol·dm^−3; Long-term Dev. (%) ([2]; middle QC): −1.06%; Long-term MCM ± SD ([2]; middle QC): 39.94 ± 5.576 × 10^−9 mol·dm^−3; The autosampler Dev. (24h, %) ([2]; middle QC): 1.08%; The autosampler MCM ± SD (24h) ([2]; middle QC): 40.83 ± 5.209 × 10^−9 mol·dm^−3; The autosampler Dev. (48h, %) ([2]; middle QC): 9.88%; The autosampler MCM ± SD (48h) ([2]; middle QC): 44.38 ± 5.581 × 10^−9 mol·dm^−3; Freeze–thaw Dev. (%) ([2]; middle QC): −2.67%; Freeze–thaw MCM ± SD ([2]; middle QC): 39.30 ± 5.785 × 10^−9 mol·dm^−3; stability in human blank plasma ([2]; without stabilizer (sodium cacodylate, potassium fluoride)): labile
